Here are results for three compounds from article PMC2865690 (ChemMedChem, 2009).

The conditions of data set [1]: cited from earlier work.
The subject of data set [2] is mGluR5. The experiment in a line: Fold-shift assay of the glutamate concentration-response curve. Format: cell-based. Conditions: 1 μM compound; leftward shift.
For data set [3], the system named is mGluR5. As to the kind of experiment: mGluR5 allosteric agonist activity, compound alone without glutamate. Format: cell-based. In a few lines:
(§1)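 Calcium fluorescence recorded continuously on mGluR5. Test compound added alone at t = 4 s, then an EC20 concentration of glutamate added 140 s later. Agonism is read from the response to compound alone; potentiation from the response to EC20 glutamate. Full concentration-response curves, up to 30 μM, give EC50s.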

In data set [4] the test system is mGluR5. As to the kind of experiment: mGluR5 potentiation. In kind it is cell-based. The following applies: read-out: Potentiator EC50; at an EC20 concentration of glutamate; average of at least three determinations. In a few lines: as §1

Turning to `N#Cc1cccc(C(=O)Nc2cc(-c3ccccc3)nn2-c2ccccc2)c1` [CDPPB], the “Solubility in most vehicles” value in data set [1] is listed as “poor solubility”.

What is called EC50 is the concentration needed to bring the measured effect to its halfway point. In the case of `O=C(c1ccc(F)cc1)N1CCC[C@H](c2nc(-c3ccc(F)cc3)no2)C1` [ADX-47273], in the data set on mGluR5 [2], the “Fold shift of the glutamate CRC” value was determined as 9 fold. For the same compound, in the data set on mGluR5 [3], the “Allosteric agonist % Glu Max” value stood at 65%. Also, the half-maximal effective concentration (EC50) with mGluR5 [3] (read-out: Allosteric agonist EC50, absence of an EC20 of glutamate) is 9500 nM; with mGluR5 [4], 168 ± 28 nM.

With `O=C(c1ccc(F)cc1)N1CCCC(c2nc(-c3ccc(F)cc3)no2)C1` (stereo not drawn) [16a], the EC50 in the data set on mGluR5 [4] was 1680 ± 3620 nM.
